Tests used:
[1] = target: T1, Alpha-1A adrenergic receptor (Rattus norvegicus, UniProt P43140); assay: Antagonist activity at alpha1A adrenergic receptor in Wistar rat prostatic rat vas deferens assessed as inhibition of noradrenaline-induced contraction preincubated for 30 mins followed by noradrenaline addition measured after 45 mins in presence of cocaine hydrochloride; assay type: functional; conditions: read-out: pA2 (converted)
T1 sequence (P43140 whole entry): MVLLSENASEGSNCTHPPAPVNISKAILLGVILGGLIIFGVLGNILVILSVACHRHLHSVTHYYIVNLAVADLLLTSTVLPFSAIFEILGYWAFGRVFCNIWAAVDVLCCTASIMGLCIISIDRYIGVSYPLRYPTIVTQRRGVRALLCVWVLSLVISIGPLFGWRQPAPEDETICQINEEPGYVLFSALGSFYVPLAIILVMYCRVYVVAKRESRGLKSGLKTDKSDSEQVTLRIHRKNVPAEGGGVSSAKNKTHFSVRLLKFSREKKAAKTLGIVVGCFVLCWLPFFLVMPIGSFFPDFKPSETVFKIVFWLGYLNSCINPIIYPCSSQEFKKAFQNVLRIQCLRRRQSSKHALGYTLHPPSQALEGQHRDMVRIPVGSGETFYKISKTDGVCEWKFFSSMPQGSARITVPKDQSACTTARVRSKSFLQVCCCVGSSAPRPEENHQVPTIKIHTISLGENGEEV
Summary of the method: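 Prostatic rat vas deferens, 2 cm portions, held at 0.35 g in Tyrode (pH 7.4, 37 °C, 95% O2/5% CO2). Cocaine 10 μM added 20 min before the agonist. Tissue equilibrated 45 min and primed twice with 10 μM noradrenaline. Isotonic cumulative noradrenaline curves were run before and after 30 min antagonist. pA2 came from Schild plots (≥3 concentrations); otherwise pKB (van Rossum). n ≥ 4.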

[2] = target: T2, Alpha-1B adrenergic receptor (Rattus norvegicus) (UniProt P15823); assay: Antagonist activity at alpha1B adrenergic receptor in Wistar rat spleen assessed as inhibition of phenylephrine-induced contraction incubated for 30 mins in presence of beta-adrenoceptor blocker propranolol hydrochloride; assay type: functional
T2 sequence (whole entry): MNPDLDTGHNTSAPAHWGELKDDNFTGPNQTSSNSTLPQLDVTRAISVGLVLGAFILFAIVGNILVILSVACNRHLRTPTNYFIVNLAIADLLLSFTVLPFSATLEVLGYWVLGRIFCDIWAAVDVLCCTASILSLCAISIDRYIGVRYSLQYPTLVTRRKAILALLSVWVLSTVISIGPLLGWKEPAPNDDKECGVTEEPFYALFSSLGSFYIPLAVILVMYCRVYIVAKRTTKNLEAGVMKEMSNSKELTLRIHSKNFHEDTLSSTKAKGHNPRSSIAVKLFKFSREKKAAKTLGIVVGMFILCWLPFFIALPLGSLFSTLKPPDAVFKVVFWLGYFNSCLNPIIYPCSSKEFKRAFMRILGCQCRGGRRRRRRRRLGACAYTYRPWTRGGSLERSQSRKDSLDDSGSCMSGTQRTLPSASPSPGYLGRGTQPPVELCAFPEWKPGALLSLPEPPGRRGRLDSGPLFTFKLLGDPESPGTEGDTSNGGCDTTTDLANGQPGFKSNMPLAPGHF
Summary of the method: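 Spleen bisected longitudinally into strips in Krebs with propranolol 4 μM, held at 1 g and equilibrated 2 h. Two isometric cumulative phenylephrine curves, each followed by 30 min washing. Third curve after 30 min vehicle or antagonist. Potency as pA2 (Schild) or pKB at one concentration (van Rossum). Responses as % of control maximum; n ≥ 4.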

[3] = target: T3, Alpha-1A adrenergic receptor (Homo sapiens, UniProt P35348); assay: Displacement of [3H]prazosin from human alpha1A adrenergic receptor expressed in CHO cell membranes after 30 mins by rapid filtration method
T3 sequence (P35348 whole entry): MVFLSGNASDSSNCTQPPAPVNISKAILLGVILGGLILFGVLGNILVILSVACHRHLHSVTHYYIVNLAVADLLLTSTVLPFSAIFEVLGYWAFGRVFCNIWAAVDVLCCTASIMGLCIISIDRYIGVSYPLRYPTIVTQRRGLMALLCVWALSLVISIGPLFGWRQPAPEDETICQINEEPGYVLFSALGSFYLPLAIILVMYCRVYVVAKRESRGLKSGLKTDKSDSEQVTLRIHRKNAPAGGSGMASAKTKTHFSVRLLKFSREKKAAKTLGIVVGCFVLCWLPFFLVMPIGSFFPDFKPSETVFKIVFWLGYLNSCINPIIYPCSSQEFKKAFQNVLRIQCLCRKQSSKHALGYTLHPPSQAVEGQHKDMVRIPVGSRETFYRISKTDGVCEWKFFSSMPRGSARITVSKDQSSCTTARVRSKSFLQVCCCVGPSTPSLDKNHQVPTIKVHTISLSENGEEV
Summary of the method: (§1)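 Membranes (30 μg protein) from CHO cells stably transfected with the human α1a, α1b or α1d receptor. Incubated 30 min at 25 °C in 50 mM Tris-HCl pH 7.4 with 0.1–0.4 nM [3H]prazosin and competitor 1 pM–10 μM. Nonspecific binding defined by 10 μM phentolamine. Stopped by rapid filtration through PEI-treated filters. IC50 converted to Ki by Cheng-Prusoff; pKi from 2–3 experiments in triplicate.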

[4] = target: T4, Alpha-1B adrenergic receptor (Homo sapiens, UniProt P35368); assay: Displacement of [3H]prazosin from human alpha1B adrenergic receptor expressed in CHO cell membranes after 30 mins by rapid filtration method; summary of the method: as §1
T4 sequence (P35368 whole entry): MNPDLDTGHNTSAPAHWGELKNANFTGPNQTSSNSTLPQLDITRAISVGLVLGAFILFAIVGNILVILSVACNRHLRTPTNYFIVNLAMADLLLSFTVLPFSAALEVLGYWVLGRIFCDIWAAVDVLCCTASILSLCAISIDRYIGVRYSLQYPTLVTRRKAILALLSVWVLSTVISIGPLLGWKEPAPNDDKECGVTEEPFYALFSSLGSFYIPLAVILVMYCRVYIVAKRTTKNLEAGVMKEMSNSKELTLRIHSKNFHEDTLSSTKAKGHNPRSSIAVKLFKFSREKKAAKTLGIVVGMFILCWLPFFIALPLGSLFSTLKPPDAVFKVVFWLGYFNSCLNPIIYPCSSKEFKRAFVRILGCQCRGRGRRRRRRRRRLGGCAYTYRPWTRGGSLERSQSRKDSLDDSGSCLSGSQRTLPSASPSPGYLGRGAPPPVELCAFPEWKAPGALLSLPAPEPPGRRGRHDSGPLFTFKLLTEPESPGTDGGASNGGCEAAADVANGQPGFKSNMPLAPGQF

[5] = target: T5, Alpha-1D adrenergic receptor (Homo sapiens, UniProt P25100); assay: Displacement of [3H]prazosin from human alpha1D adrenergic receptor expressed in CHO cell membranes after 30 mins by rapid filtration method; summary of the method: as §1
T5 sequence (P25100 whole entry): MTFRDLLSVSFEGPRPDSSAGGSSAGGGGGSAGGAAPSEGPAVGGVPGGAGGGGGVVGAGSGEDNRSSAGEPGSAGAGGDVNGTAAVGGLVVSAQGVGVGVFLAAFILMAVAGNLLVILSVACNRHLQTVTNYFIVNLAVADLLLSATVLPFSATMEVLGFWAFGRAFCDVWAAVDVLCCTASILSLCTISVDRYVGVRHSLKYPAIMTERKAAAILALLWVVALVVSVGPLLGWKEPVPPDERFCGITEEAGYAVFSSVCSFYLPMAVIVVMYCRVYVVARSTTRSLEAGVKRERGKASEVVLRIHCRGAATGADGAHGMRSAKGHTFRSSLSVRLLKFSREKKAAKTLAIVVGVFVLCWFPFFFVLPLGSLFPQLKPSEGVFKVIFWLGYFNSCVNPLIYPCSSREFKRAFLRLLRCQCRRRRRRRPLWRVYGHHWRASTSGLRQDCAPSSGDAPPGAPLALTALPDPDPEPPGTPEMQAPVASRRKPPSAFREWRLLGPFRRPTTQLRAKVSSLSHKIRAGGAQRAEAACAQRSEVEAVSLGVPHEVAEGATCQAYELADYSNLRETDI

[6] = target: T4, Alpha-1B adrenergic receptor; assay: Binding affinity to human alpha1B adrenergic receptor

| Kb [1] | pKb [2] | Ki [3] | Ki [4] | Ki [5] | Ki [6] | Structure (SMILES) |
| --- | --- | --- | --- | --- | --- | --- |
| 589 pM | 9.67 | 589 pM | 70.8 pM | 60.3 pM |  | COc1cc2nc(N3CCN(C(=O)c4ccco4)[C@@H]4CCCC[C@@H]43)nc(N)c2cc1OC |
|  | 8.86 |  |  |  | 135 to 692 pM | COc1cc2nc(N3CCN(C(=O)c4ccco4)[C@H]4CCCC[C@H]43)nc(N)c2cc1OC [CYCLAZOSIN] |
